Reference: ChEMBL document CHEMBL1133471, “Sequential cytotoxicity: a theory evaluated using novel 2-[4-(3-aryl-2-propenoyloxy)phenylmethylene]cyclohexanones and related compounds” (J Med Chem, 2000)
Starred links: 1 amine or outer side, 2 acyl side, 3 side chain; linkers in the order of their positions; H or OH if unused. Positions of bridges follow the written chain, without caps; N, C: chain ends. Non-standard residues stand in square brackets, D forms with d. Residues, ends and D or L forms follow the SMILES beside them. Chains are numbered I, II in the order given. Actinocin(1to9) = Cc1c2oc3c(C)ccc(C(=O)[*:2])c3nc-2c(C(=O)[*:1])c(N)c1=O; NMeV = CN[C@H](C(=O)O)C(C)C; Sar = CNCC(=O)O

Columns and labels:
[1] = test system: P388; assay: Concentration required to inhibit 50% of cell growth on murine P388 D1 cells.; type: functional, cell-based; conditions: Mus musculus
[2] = Selectivity index is the ratio of MG MID value for all cell lines to that of leukemic cells; type: functional
[3] = test system: leukaemia cell line; assay: Mean graph mid point was measured on leukemic cells.; type: functional, Homo sapiens
In short: (§1)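 Human tumor panel of about 55 lines: leukemia, melanoma, non-small-cell lung, colon, CNS, ovarian, renal, prostate and breast. Compounds generally tested from 10^-4 to 10^-8 M, noting 50% growth inhibition for each line. Mean graph midpoints taken for all lines, leukemic lines and colon lines. Duplicate or triplicate runs were averaged.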

[4] = test system: Colon carcinoma cell; assay: Mean graph mid point was measured on colon cancer cells.; type: functional, Homo sapiens; in short: as §1
[5] = test system: Mus musculus; assay: Ip score was calculated by implanting different tumor cell lines in hollow fibres in mice by the intraperitoneal route(Net cell kill was observed it indicates the cytotoxicity was occurred); type: functional
[6] = test system: Tumor cancer cell line; assay: (§2) Mean graph mid point was measured on all cell lines.; type: functional, Homo sapiens; in short: as §1
[7] = test system: L1210; assay: Concentration required to inhibit 50% of cell growth on murine L1210 cells.; type: functional, cell-based; conditions: Mus musculus
In short: (§3)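 Murine P388 D1 and L1210 leukemia cells and human Molt 4/C8 and CEM T-lymphocytes were tested. IC50 is the concentration inhibiting 50% of growth.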

[8] = test system: MOLT-4; assay: Concentration required to inhibit 50% of cell growth on human Molt 4/C8 cells.; type: functional, cell-based; in short: as §3
[9] = Selectivity index is the ratio of MG MID value for all cell lines to that of colon cancer cells; type: functional
[10] = organism: Mus musculus; assay: Sc score was calculated by implanting different tumor cell lines in hollow fibres in mice by the occurred); type: functional
In short: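 Mice carried hollow fibers with 12 human tumor lines (colon, breast, NSCLC, melanoma, ovarian, CNS) implanted ip and sc. Compounds were given ip at two doses daily for 4 days. Fibers were collected 1 day after the last dose. Viable cell mass was measured by MTT formazan conversion, giving the sc score.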

[11] = test system: CCRF-CEM; assay: Concentration required to inhibit 50% of cell growth on CEM lymphocytes.; type: functional, cell-based; conditions: Homo sapiens; in short: as §3
[12] = organism: Homo sapiens; assay: (§4) Inhibitory concentration was evaluated on human Jurkat T-cells after their exposure for 48 hours; type: functional
In short: (§5)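 Human Jurkat T cells exposed to compounds for 48 h. Viability scored by nigrosin dye exclusion, used in place of trypan blue. IC50 and IC80 taken from the resulting viability data.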

[13] = organism: Homo sapiens; assay: as §4; type: functional, cell-based; in short: as §5
[14] = organism: Homo sapiens; assay: Inhibition of RNA synthesis was evaluated on human Jurkat T-cells after 8 hours.; type: functional; set-up: concentration or dose not given beside the values
[15] = organism: Homo sapiens; assay: Inhibition of protein synthesis was evaluated on human Jurkat T-cells after 8 hours.; type: functional; set-up: concentration or dose not given beside the values
[16] = organism: Homo sapiens; assay: Apoptotic index calculated using human Jurkat T cells; type: functional
In short: (§6)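 Jurkat T cells exposed at concentrations giving IC80 (IC80 determined after 48 h exposure). Nuclei stained with ethidium bromide (0.1% w/v) plus acridine orange (0.1% w/v). Apoptotic index = (cells with apoptotic nuclei / cells counted) × 100.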

[17] = organism: Homo sapiens; assay: Apoptotic index was evaluated on human Jurkat T-cells after 24 hours.(Using 80% inhibitory concentration); type: functional; in short: as §6
[18] = test system: Mus musculus; assay: sc score was calculated by implanting different tumor cell lines in hollow fibres in mice by the subcutaneously route (Net cell kill was not observed).; type: functional
[19] = test system: Mus musculus; assay: Ip score was calculated by implanting different tumor cell lines in hollow fibres in mice by the intraperitoneal route (Net cell kill was not observed).; type: functional
[20] = test system: Panel colon (Carcinoma cell lines); assay: Mean graph mid point was measured on colon cancer cell lines.; type: functional, Homo sapiens; in short: as §1
[21] = test system: leukaemia cell line; assay: Mean graph mid point was measured on leukemicell lines.; type: functional, Homo sapiens; in short: as §1
[22] = test system: Tumor cell line; assay: as §2; type: functional, Homo sapiens; in short: as §1
[23] = test system: Mus musculus; assay: Sc score was calculated by implanting different tumor cell lines in hollow fibres in mice by the subcutaneously route (Net cell kill was not observed); type: functional
[24] = test system: Mus musculus; assay: Ip score was calculated by implanting different tumor cell lines in hollow fibres in mice by the intraperitoneal route (Net cell kill was not observed); type: functional

| SMILES | IC50 [1] | SI [2] | MG MID [3] | MG MID [4] | MG MID [6] | IC50 [7] | IC50 [8] | SI [9] | IC50 [11] | other results |
| --- | --- | --- | --- | --- | --- | --- | --- | --- | --- | --- |
| CN(C)CC1CCC/C(=C\c2ccc(OC(=O)/C=C/c3ccccc3)cc2)C1=O.Cl (stereo unspecified) | 4.02 µM | 2.3 | 1.06 µM | 2.21 µM | 2.41 µM | 32.8 µM | 39.5 µM | 1.1 | 42.8 µM | Ip score [5]: 12; Subcut score [10]: 14 |
| COc1ccc(C(=O)Oc2ccc(/C=C3\CCCC(CN(C)C)C3=O)cc2)cc1 (stereo unspecified) | 0.332 µM |  |  |  |  | 2.87 µM | 2.36 µM |  | 5.07 µM |  |
| COc1ccc(/C=C/C(=O)Oc2ccc(/C=C3\CCCC(CN(C)C)C3=O)cc2)cc1 (stereo unspecified) | 2.41 µM |  |  |  |  |  |  |  |  |  |
| Cc1ccc(/C=C/C(=O)Oc2ccc(/C=C3\CCCC(CN(C)C)C3=O)cc2)cc1 (stereo unspecified) | 1.29 µM |  |  |  |  | 2.43 µM | 3.39 µM |  | 7.02 µM |  |
| CN(C)CC1CCC/C(=C\c2ccc(OC(=O)/C=C/c3ccc(Br)cc3)cc2)C1=O.Cl (stereo unspecified) | 4.03 µM |  |  |  |  | 1.78 µM | 3.06 µM |  | 4.44 µM | IC80 [12]: 7.63 µM; IC50 [13]: 4.47 µM; Inhibition [14]: 84.5%; Inhibition [15]: 46.6%; Apoptotic index [16]: 59.2 |
| CN(C)CC1CCC/C(=C\c2ccc(OC(=O)/C=C/c3ccc(F)cc3)cc2)C1=O (stereo unspecified) | 4.55 µM |  |  |  |  | 1.84 µM | 3.78 µM |  | 6 µM |  |
| CN(C)CC1CCC/C(=C\c2ccc(OC(=O)c3ccccc3)cc2)C1=O (stereo unspecified) | 0.18 µM |  |  |  |  | 23.4 µM | 24.1 µM |  | 29.4 µM |  |
| O=C(CCc1ccccc1)Oc1ccc(/C=C2\CCCCC2=O)cc1 | 21.9 µM |  |  |  |  | 52.4 µM | 31.1 µM |  | 34.4 µM |  |
| Cc1ccc(/C=C/C(=O)Oc2ccc(/C=C3\CCCCC3=O)cc2)cc1 | > 50 µM |  |  |  |  | 202 µM | 156 µM |  | 230 µM |  |
| O=C(/C=C/c1ccccc1)Oc1ccc(/C=C2\CCCCC2=O)cc1 | 20.3 µM | 4.4 | 8.32 µM | 29.1 µM | 36.3 µM | 30.7 µM | 30.7 µM | 1.3 | 26 µM |  |
| O=C(/C=C/c1ccc(Br)cc1)Oc1ccc(/C=C2\CCCCC2=O)cc1 | > 50 µM |  |  |  |  | 127 µM | 180 µM |  | 131 µM | Apoptotic index [17]: 23.3; IC80 [12]: 31.7 µM; IC50 [13]: 19.8 µM; Inhibition [14]: 77.5%; Inhibition [15]: 69.1%; Apoptotic index [16]: 23.3 |
| COc1ccc(/C=C/C(=O)Oc2ccc(/C=C3\CCCCC3=O)cc2)cc1 | 9.03 µM | 5.3 | 9.36 µM | 25.4 µM | 49.7 µM | 10.2 µM | 2.06 µM | 2 | 8.78 µM |  |
| O=C1CCCC/C1=C\c1ccc(OC(=O)c2ccccc2)cc1 | > 50 µM |  |  |  |  |  |  |  |  |  |
| O=C1CCCC/C1=C\c1ccc(OC(=O)c2ccc(Cl)cc2)cc1 | 25.5 µM |  |  |  |  | 3.33 µM | 38 µM |  | 41 µM |  |
| O=C(/C=C/c1ccc(Cl)c(Cl)c1)Oc1ccc(/C=C2\CCCCC2=O)cc1 | > 50 µM | 1.7 | 53 µM | 100 µM | 91.2 µM | 64.8 µM | 47.3 µM | 0.9 | 63.8 µM |  |
| Cc1ccc(C(=O)Oc2ccc(/C=C3\CCCCC3=O)cc2)cc1 | > 50 µM |  |  |  |  | 44.8 µM | 25.6 µM |  | 22.7 µM |  |
| COc1ccc(C(=O)Oc2ccc(/C=C3\CCCCC3=O)cc2)cc1 | > 50 µM |  |  |  |  | 43.4 µM | 34 µM |  | 36.1 µM |  |
| CN(C)CC1CCC/C(=C\c2ccc(OC(=O)c3ccc(Cl)cc3)cc2)C1=O.Cl (stereo unspecified) | 0.425 µM | 5.4 | 0.307 µM | 1.21 µM | 1.66 µM | 5.61 µM | 5.11 µM | 1.4 | 6.15 µM | Subcut score [18]: 10; IC80 [12]: 5.6 µM; Ip score [19]: 2; IC50 [13]: 3.5 µM; Inhibition [14]: 88.4%; Inhibition [15]: 62%; Apoptotic index [16]: 73.3 |
| CN(C)CC1CCC/C(=C\c2ccc(OC(=O)/C=C/c3ccc(Cl)c(Cl)c3)cc2)C1=O.Cl (stereo unspecified) | 4.18 µM | 4.3 |  |  |  | 3.31 µM | 4.57 µM | 1.5 | 5.82 µM | MG MID [20]: 2.38 µM; MG MID [21]: 0.83 µM; MG MID [22]: 3.57 µM |
| CN(C)CC1CCC/C(=C\c2ccc(OC(=O)/C=C/c3ccc(Cl)cc3)cc2)C1=O.Cl (stereo unspecified) | 1.61 µM | 4.1 | 0.864 µM | 2.3 µM | 3.58 µM | 1.74 µM | 2.65 µM | 1.6 | 3.56 µM | IC80 [12]: 4.04 µM; IC50 [13]: 2.53 µM; Inhibition [14]: 78%; Subcut score [23]: 6; Ip score [24]: 0; Inhibition [15]: 37%; Apoptotic index [16]: 87 |
| O=C(/C=C/c1ccc(Cl)cc1)Oc1ccc(/C=C2\CCCCC2=O)cc1 | > 50 µM | 1.5 | 60.5 µM | 81 µM | 91.2 µM | 64.3 µM | 78.6 µM | 1.1 | 63.4 µM |  |
| O=C(/C=C/c1ccc(F)cc1)Oc1ccc(/C=C2\CCCCC2=O)cc1 | > 50 µM |  |  |  |  | 30.9 µM | 26.6 µM |  | 14.4 µM |  |
| N[C@@H](Cc1ccc(N(CCCl)CCCl)cc1)C(=O)O |  |  | 4.65 µM | 44.6 µM | 23.5 µM |  |  |  |  | IC50 [13]: 2.2 µM; Inhibition [14]: 85.1%; Inhibition [15]: 17.3% |
| C[C@@H]1C[C@@H]([C@H](O)CC2CC(=O)NC(=O)C2)C(=O)[C@@H](C)C1 [CYCLOHEXIMIDE] |  |  |  |  |  |  |  |  |  | IC50 [13]: 0.93 µM; Inhibition [14]: 93.3%; Inhibition [15]: 71.9%; Apoptotic index [16]: 38.3 |
| Cc1c2oc3c(C)ccc(C(=O)N[C@@H]4C(=O)N[C@H](C(C)C)C(=O)N5CCC[C@H]5C(=O)N(C)CC(=O)N(C)[C@@H](C(C)C)C(=O)O[C@@H]4C)c3nc-2c(C(=O)N[C@@H]2C(=O)N[C@H](C(C)C)C(=O)N3CCC[C@H]3C(=O)N(C)CC(=O)N(C)[C@@H](C(C)C)C(=O)O[C@@H]2C)c(N)c1=O [DACTINOMYCIN] (I: T[dV]P[Sar][NMeV] / II: T[dV]P[Sar][NMeV]; ester I:1-I:C, II:1-II:C; linker I:N-II:N via Actinocin(1to9)) |  |  |  |  |  |  |  |  |  | IC80 [12]: 0.0072 µM; IC50 [13]: 0.0045 µM; Inhibition [14]: 90.5%; Inhibition [15]: 49.2%; Apoptotic index [16]: 35.5 |
| O=c1[nH]cc(F)c(=O)[nH]1 [FLUOROURACIL] | 0.49 µM |  | 27.6 µM | 7.9 µM | 32.6 µM | 0.28 µM | 23 µM |  | 8.9 µM |  |
| C=C1C(=O)O[C@@H]2C[C@@H](C)[C@@H]3C=CC(=O)[C@@]3(C)[C@@H](O)[C@H]12 [HELENALIN] |  | 2.3 | 0.62 µM | 1.42 µM | 1.45 µM |  |  | 1 |  |  |
